Data reported in ChEMBL document CHEMBL3992510, “Urea Derivatives of 2-Aryl-benzothiazol-5-amines: A New Class of Potential Drugs for Human African Trypanosomiasis” (J Med Chem, 2017).
Calls of active or inactive are those of the source. The rule behind the calls is not given here.

Key:
[1] = Stability in mouse liver microsomes assessed as compound remaining at 1.5 uM in presence of NADPH measured after 5 mins by liquid chromatography/tandem mass spectrometric analysis; assay type: ADME, microsome; conditions: read-out: Stability
[2] = Selectivity index, ratio of EC50 for human CRL8155 cells to EC50 for Trypanosoma brucei brucei BF427; assay type: toxicity; conditions: read-out: Ratio EC50
[3] = tested on: Liver; experiment: Half life in mouse liver microsomes at 1.5 uM in presence of NADPH by liquid chromatography/tandem mass spectrometric analysis; assay type: ADME, microsome
[4] = tested on: Liver; experiment: Half life in human liver microsomes at 1.5 uM in presence of NADPH by liquid chromatography/tandem mass spectrometric analysis; assay type: ADME, microsome
[5] = Selectivity index, ratio of EC50 for human HepG2 cells to EC50 for Trypanosoma brucei brucei BF427; assay type: toxicity; conditions: read-out: Ratio EC50
[6] = tested on: Trypanosoma brucei brucei; experiment: Antitrypanosomal activity against Trypanosoma brucei brucei BF427 assessed as growth inhibition measured after 48 hrs by Alamar blue assay; assay type: functional; conditions: BF427, 48 h
How it was run: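 Bloodstream-form parasites in HMI-9 medium are exposed to serial compound dilutions in triplicate. Viability is read with Alamar Blue at 48 h. EC50 and EC90 come from nonlinear regression. Pentamidine isethionate is the control.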

[7] = tested on: HepG2; experiment: Cytotoxicity against human HepG2 cells assessed as growth inhibition after 48 hrs by Alamar blue assay; assay type: cell-based; conditions: for EC50: Homo sapiens, HepG2, 48 h; for EC90: human, hepg2, 48 h
How it was run: (§1)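 CRL-8155 lymphoblasts or HepG2 hepatocellular carcinoma cells are exposed 48 h to serial compound dilutions in quadruplicate. Growth is read with Alamar Blue, and 50% and 90% inhibitory concentrations come from nonlinear regression. Quinacrine is the control.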

[8] = Cytotoxicity against human CRL8155 cells assessed as growth inhibition after 48 hrs by Alamar blue assay; assay type: cell-based; conditions: for EC50: Homo sapiens, CRL8155, 48 h; for EC90: human, crl8155, 48 h; how it was run: as §1
[9] = Stability in human liver microsomes assessed as compound remaining at 1.5 uM in presence of NADPH measured after 60 mins by liquid chromatography/tandem mass spectrometric analysis; assay type: ADME, microsome; conditions: read-out: Stability
How it was run: (§2)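 Pooled liver microsomes (0.5 mg/mL) are preincubated 5 min at 37 °C in 0.16 M KH2PO4 with 1 mM NADPH, then test compound is added at 1.5 μM. Aliquots are quenched with 4 volumes of acetonitrile at 0, 5, 10, 15, 30 and 60 min and analyzed by LC-MS/MS. Percent remaining at 5 or 60 min is given when t1/2 is outside the 5–60 min range. Controls: testosterone, dextromethorphan.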

[10] = Drug level in mouse plasma at 5 mg/kg, ip administered as single dose measured at 1 hr post dose by liquid chromatography/tandem mass spectrometric analysis; assay type: ADME, organism-based
How it was run: (§3)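 Single ip dose of 5 mg/kg in 5% DMSO/7% Tween 80/3% EtOH in 0.9% saline, three mice per compound (six for one compound). At 1 h, plasma is separated by centrifugation and brain homogenized in acetonitrile. Both are quantified by LC-MS/MS, with brain corrected for 3% v/w blood. Brain/plasma ratio is reported as mean ± SEM.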

[11] = AUC (0 to infinity) in mouse at 50 mg/kg, po administered as single dose via gavage as 7% Tween 80/3% EtOH/5% DMSO formulation by liquid chromatography/tandem mass spectrometric analysis; assay type: ADME, organism-based; parameters: dose 50 mg/kg, route oral, time infinity; conditions: in vivo
How it was run: (§4)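 Single oral gavage dose of 50 mg/kg to groups of three mice, vehicle as in the line. Tail blood of 40 μL is taken into heparinized capillaries at time points out to as much as 32 h. It is spotted on dried-blood cards and quantified by LC-MS/MS. Values are means ± SEM of three mice.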

[12] = Ratio of drug level in brain to plasma in mouse at 5 mg/kg, ip administered as single dose measured at 1 hr post dose by liquid chromatography/tandem mass spectrometric analysis; assay type: ADME, organism-based; how it was run: as §3
[13] = Cmax in mouse at 50 mg/kg, po administered as single dose via gavage as 7% Tween 80/3% EtOH/5% DMSO formulation by liquid chromatography/tandem mass spectrometric analysis; assay type: ADME, organism-based; parameters: dose 50 mg/kg, route oral; conditions: in vivo; how it was run: as §4
[14] = Stability in mouse liver microsomes assessed as compound remaining at 1.5 uM in presence of NADPH measured after 60 mins by liquid chromatography/tandem mass spectrometric analysis; assay type: ADME, microsome; conditions: read-out: Stability; how it was run: as §2
[15] = Drug level in mouse brain at 5 mg/kg, ip administered as single dose measured at 1 hr post dose by liquid chromatography/tandem mass spectrometric analysis; assay type: ADME, organism-based; conditions: read-out: Drug uptake; how it was run: as §3
[16] = tested on: Trypanosoma brucei brucei; experiment: Anti-parasitic activity against Trypanosoma brucei brucei TREU667 infected in mouse assessed as reduction in parasitemia at 10 mg/kg, ip bid administered on day 21 to 30 post infection measured on day 180 by microscopic method; assay type: functional, organism-based
[17] = Stability in human liver microsomes assessed as compound remaining at 1.5 uM in presence of NADPH measured after 5 mins by liquid chromatography/tandem mass spectrometric analysis; assay type: ADME, microsome; conditions: read-out: Stability; how it was run: as §2

Compound	remaining at 5 min, 1.5 µM [1]	selectivity ratio [2]	t1/2 [3]	t1/2 [4]	selectivity ratio [5]	EC50 [6]	EC90 [6]	EC50 [7]	EC90 [7]	EC50 [8]	EC90 [8]	remaining at 1 h, 1.5 µM [9]	concentration at 1 h [10]	AUC(0-inf) [11]	BPR [12]	Cmax [13]	remaining at 1 h, 1.5 µM [14]	concentration at 1 h [15]	Activity [16]	remaining at 5 min, 1.5 µM [17]
O=C(NCCc1nc(-c2cccc(F)c2)cs1)N1CCC(F)CC1	5.5%	> 1370	< 5 min	5.6 min	> 1370	0.0366 µM	0.0575 µM	> 50 µM	> 50 µM	> 50 µM	> 50 µM									
O=C(Nc1ccc2sc(-c3ccccc3)nc2c1)N1CCCCC1		> 137	17 min		> 137	0.366 µM	0.809 µM	> 50 µM	> 50 µM	> 50 µM	> 50 µM	62%								
O=C(Nc1ccc2sc(-c3ccc(F)c(F)c3)nc2c1)N1CCC(F)C1 (stereo not drawn)		> 963	> 60 min	> 60 min	> 963	0.0519 µM	0.0919 µM	> 50 µM	> 50 µM	> 50 µM		99%	3260 nM	108 µM·h	2.11	10000 nM	52%	5480 nM		
N=C(N)c1ccc(/N=N/Nc2ccc(C(=N)N)cc2)cc1																			inactive	
O=C(NCCc1nc(-c2ccc(F)c(F)c2)cs1)N1CCCCC1	0%		< 5 min	< 5 min																22%
S=C(NCCc1nc(-c2ccccc2)cs1)c1ccccc1	0%		< 5 min			1.44 µM	2.63 µM													
O=C(Nc1ccc2sc(-c3cccc(F)c3)nc2c1)N1CCCC1		> 316	12 min	37 min	> 316	0.158 µM	0.391 µM	> 50 µM	> 50 µM	> 50 µM	> 50 µM		2220 nM					2280 nM		
O=C(NCCc1nc(-c2cccc(F)c2)cs1)N1CCCC(F)(F)C1	14%	> 463	< 5 min	5.1 min	> 463	0.108 µM	0.168 µM	> 50 µM	> 50 µM	> 50 µM	> 50 µM									
O=C(NCCc1nc(-c2ccccc2)cs1)N1CCCCC1															0.613					
O=C(NCCc1nc(-c2cccc(F)c2)cs1)N1CCC(F)(F)CC1	20%	> 305	< 5 min	5.8 min	> 305	0.164 µM	0.23 µM	> 50 µM	> 50 µM	> 50 µM	> 50 µM									
O=C(NCCc1nc(-c2cccc(F)c2)cs1)N1CCCC(F)C1 (stereo not drawn)	18%	> 1750	< 5 min	10 min	> 1750	0.0285 µM	0.0557 µM	> 50 µM	> 50 µM	> 50 µM	> 50 µM									
O=C(NCCc1nc(-c2ccc(F)cc2F)cs1)N1CCCCC1	0%		< 5 min	< 5 min																46%
CC1CCCCN1C(=O)NCCc1nc(-c2cccc(F)c2)cs1 (stereo not drawn)	21%	> 1350	< 5 min	< 5 min	> 1350	0.037 µM	0.0586 µM	> 50 µM	> 50 µM	> 50 µM	> 50 µM									3.9%
CC(C)(CNC(=O)N1CCCCC1)c1nc(-c2ccccc2)cs1	0%		< 5 min			1.3 µM	2.4 µM													
O=C(Nc1ccc2sc(-c3ccc(F)c(F)c3)nc2c1)N1C[C@@H](F)[C@H](F)C1		> 238			> 439	0.114 µM	0.747 µM	> 50 µM	> 50 µM	27.1 µM	> 50 µM	96%	2190 nM	225 µM·h	7.71		67%	16200 nM		
Cl.S=C(NCCc1nc(-c2ccccc2)cs1)N1CCCCC1	1.8%	> 2060	< 5 min	8.2 min	> 2060	0.0243 µM	0.0424 µM	> 50 µM	> 50 µM	> 50 µM	> 50 µM		2000 nM		0.089			187 nM		
CC(C)(Cc1csc(-c2ccccc2)n1)NC(=O)N1CCCCC1	0%		< 5 min			7.84 µM	9.9 µM													
O=C(Nc1ccc2sc(-c3ccc(F)c(F)c3)nc2c1)N1CCCC1		369	14 min		> 545	0.0918 µM	0.181 µM	> 50 µM	> 50 µM	33.9 µM	> 50 µM	66%	2610 nM	7.39 µM·h				4250 nM		
O=C(Nc1ccc2oc(-c3ccccc3)nc2c1)N1CCCCC1			11 min			2.8 µM	9.3 µM					77%								
O=C(N/C=C/c1nc(-c2cccc(F)c2)cs1)N1CCCCC1		> 529	13 min	< 5 min	> 529	0.0946 µM	0.216 µM	> 50 µM	> 50 µM	> 50 µM	> 50 µM									28%
O=C(NCCc1nc(-c2ccccc2)cs1)c1ccccc1															0.3					
O=C(Nc1ccc2sc(-c3ccc(F)c(F)c3)nc2c1)N1CCC(F)(F)C1		> 54			> 54	0.934 µM	1.66 µM	> 50 µM	> 50 µM	> 50 µM	> 50 µM		2810 nM		7.92			21700 nM		
O=C(Nc1ccc2sc(-c3ccccc3)nc2c1)c1ccccc1			50 min			2.38 µM	7.74 µM					53%								
